Test results from ChEMBL document CHEMBL2163334, “Discovery of highly potent and selective pan-Aurora kinase inhibitors with enhanced in vivo antitumor therapeutic index” (J Med Chem, 2012).
Calls of active or inactive are those of the source. No cut-off for these calls is given here.

What was measured:
[1] = Protein binding in plasma; assay type: ADME, cell-free; details: read-out: PPB
Aurora kinase A [2] = target: T1, Aurora kinase A (Homo sapiens, UniProt O14965); test: Binding affinity to Aurora kinase A catalytic domain by competition binding assay
T1 sequence (O14965 whole entry): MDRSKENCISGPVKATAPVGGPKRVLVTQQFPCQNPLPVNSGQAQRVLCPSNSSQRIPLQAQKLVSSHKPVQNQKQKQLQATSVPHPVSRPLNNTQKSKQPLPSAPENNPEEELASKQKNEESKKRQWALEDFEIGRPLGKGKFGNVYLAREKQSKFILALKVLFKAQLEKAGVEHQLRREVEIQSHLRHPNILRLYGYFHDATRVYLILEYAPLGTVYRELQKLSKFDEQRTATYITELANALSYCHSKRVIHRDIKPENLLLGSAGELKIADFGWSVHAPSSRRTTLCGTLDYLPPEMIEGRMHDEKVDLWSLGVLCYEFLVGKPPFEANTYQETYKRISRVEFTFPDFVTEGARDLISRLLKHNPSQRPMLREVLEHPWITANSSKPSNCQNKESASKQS

Aurora kinase B [3] = target: T2, Aurora kinase B (Homo sapiens, UniProt Q96GD4); test: Binding affinity to Aurora kinase B catalytic domain by competition binding assay
T2 sequence (Q96GD4 whole entry, the tested form may be a part): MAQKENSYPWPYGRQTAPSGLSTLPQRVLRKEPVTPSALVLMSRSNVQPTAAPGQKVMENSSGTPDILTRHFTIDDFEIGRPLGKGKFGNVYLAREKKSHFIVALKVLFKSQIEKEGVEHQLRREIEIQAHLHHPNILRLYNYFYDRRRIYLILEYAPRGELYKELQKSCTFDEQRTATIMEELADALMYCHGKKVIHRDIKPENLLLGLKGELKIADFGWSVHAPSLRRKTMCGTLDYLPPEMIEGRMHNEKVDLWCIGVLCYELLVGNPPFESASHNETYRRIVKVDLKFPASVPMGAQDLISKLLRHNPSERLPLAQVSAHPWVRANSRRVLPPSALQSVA

Aurora kinase B [4] = target: T2, Aurora kinase B; test: Inhibition of Aurora kinase B-mediated histone H3 Ser10 phosphorylation in human HCT116 cells after 2 hrs by sandwich ELISA; assay type: cell-based, HCT-116
Summary of the method: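 HCT-116 cells seeded 4 × 10⁴/well, 4-6 h at 37 °C, then arrested overnight (16-18 h) with nocodazole at 66 ng/mL final. Treated 2 h with nine-point 3-fold dilutions in DMSO; lysed with phosphatase inhibitor, phospho-H3 (Ser10) sandwich ELISA read at 450 nm. IC50 = 50% inhibition of phosphorylation; duplicate runs averaged.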

HCT-116 [5] = test: Antiproliferative activity against human HCT116 cells after 72 hrs by BrdU-based ELISA; assay type: functional, cell-based; details: HCT-116, 72 h
Summary of the method: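 HCT-116 cells in McCoy's 5A with 10% FBS and pen/strep, seeded 800 cells/well, left overnight at 37 °C, 5% CO2. Nine-point 3-fold serial dilutions in DMSO added for 72 h; BrdU colorimetric ELISA read at 450 and 690 nm. IC50 is the concentration halving proliferation; duplicate runs averaged.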

Aurora kinase A [6] = target: T1, Aurora kinase A; test: Inhibition of Aurora kinase A autophosphorylation in human HEK293 cells after 2 hrs by phosphor antibody readout assay; assay type: cell-based
[7] = Clearance in Sprague-Dawley rat at 1 mg/kg, iv administered using PEG400/water as vehicle; assay type: ADME, organism-based; parameters: dose 1 mg/kg, route intravenous; details: in vivo
Summary of the method: (§1)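 SD rats fasted overnight, given 1 mg/kg iv in PEG400/water (3:1, v/v); three per arm. Blood into K3 EDTA at 5, 15, 30 min, 1, 2, 4, 6, 24 h, spun at 4 °C; plasma extracted with six volumes acetonitrile plus internal standard and quantified by LC-MS/MS (C8 column, formic acid/ACN gradient).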

[8] = Clearance in athymic Nu/Nu rat at 3 mg/kg, iv administered using TPPW as vehicle; assay type: ADME, organism-based; parameters: dose 3 mg/kg, route intravenous; details: in vivo
Summary of the method: (§2)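 Plasma from K3 EDTA blood at 5, 15, 30 min, 1, 2, 4, 6, 24 h; acetonitrile extraction with internal standard, LC-MS/MS on C8 column, 5-95% ACN gradient with 0.05% formic acid.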

[9] = Clearance in athymic Nu/Nu rat at 10 mg/kg, iv administered using TPPW as vehicle; assay type: ADME, organism-based; parameters: dose 10 mg/kg, route intravenous; details: in vivo; summary of the method: as §2
[10] = Clearance in athymic Nu/Nu rat at 30 mg/kg, iv administered using TPPW as vehicle; assay type: ADME, organism-based; parameters: dose 30 mg/kg, route intravenous; details: in vivo; summary of the method: as §2
[11] = Volume of distribution in Sprague-Dawley rat at 1 mg/kg, iv administered using PEG400/water as vehicle; assay type: ADME, organism-based; parameters: dose 1 mg/kg, route intravenous; details: in vivo; summary of the method: as §1
[12] = Volume of distribution in Nu/Nu rat at 3 mg/kg, iv administered using TPPW as vehicle; assay type: ADME, organism-based; parameters: dose 3 mg/kg, route intravenous; details: in vivo; summary of the method: as §2
[13] = Volume of distribution in Nu/Nu rat at 10 mg/kg, iv administered using TPPW as vehicle; assay type: ADME, organism-based; parameters: dose 10 mg/kg, route intravenous; details: in vivo; summary of the method: as §2
[14] = Volume of distribution in Nu/Nu rat at 30 mg/kg, iv administered using TPPW as vehicle; assay type: ADME, organism-based; parameters: dose 30 mg/kg, route intravenous; details: in vivo; summary of the method: as §2
[15] = AUC (0 to infinity) in Sprague-Dawley rat at 1 mg/kg, iv administered using PEG400/water as vehicle; assay type: ADME, organism-based; parameters: time infinity, dose 1 mg/kg, route intravenous; details: plasma; summary of the method: as §1
[16] = AUC (0 to infinity) in Nu/Nu rat at 3 mg/kg, iv administered using TPPW as vehicle; assay type: ADME, organism-based; parameters: time infinity, dose 3 mg/kg, route intravenous; details: plasma; summary of the method: as §2
[17] = AUC (0 to infinity) in Nu/Nu rat at 10 mg/kg, iv administered using TPPW as vehicle; assay type: ADME, organism-based; parameters: time infinity, dose 10 mg/kg, route intravenous; details: plasma; summary of the method: as §2
[18] = AUC (0 to infinity) in Nu/Nu rat at 30 mg/kg, iv administered using TPPW as vehicle; assay type: ADME, organism-based; parameters: time infinity, dose 30 mg/kg, route intravenous; details: plasma; summary of the method: as §2
[19] = Half life in Sprague-Dawley rat at 1 mg/kg, iv administered using PEG400/water as vehicle; assay type: ADME, organism-based; parameters: dose 1 mg/kg, route intravenous; details: in vivo; summary of the method: as §1
[20] = Half life in Nu/Nu rat at 3 mg/kg, iv administered using TPPW as vehicle; assay type: ADME, organism-based; parameters: dose 3 mg/kg, route intravenous; details: in vivo; summary of the method: as §2
[21] = Half life in Nu/Nu rat at 10 mg/kg, iv administered using TPPW as vehicle; assay type: ADME, organism-based; parameters: dose 10 mg/kg, route intravenous; details: in vivo; summary of the method: as §2
[22] = Half life in Nu/Nu rat at 30 mg/kg, iv administered using TPPW as vehicle; assay type: ADME, organism-based; parameters: dose 30 mg/kg, route intravenous; details: in vivo; summary of the method: as §2
Aurora kinase B [23] = target: T2, Aurora kinase B; test: Inhibition of Aurora kinase B in human HCT116 cells assessed as induction of 8N polyploidy; assay type: cell-based; details: HCT-116
HCT-116 [24] = test: Antitumor activity against human HCT116 cells xenografted in athymic nude rat assessed as tumor growth inhibition at 10 mg/kg, iv administered every other day from day 10 post tumor-injection for 3 weeks relative to vehicle treated control; assay type: functional; details: read-out: TGI
Summary of the method: (§3)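 Subcutaneous flank HCT-116 xenografts in nude rats; at Day 1 groups of 10 with mean tumor 301-306 mm³. Tail-vein iv in TPPW (2% Tween-80, 5% propylene glycol, 10% PG-400, 83% water) at 10 mL/kg, weight-adjusted: days 1,3,5,8,10,12,15,17,19 or days 1-4, 8-11, 15-18. Irinotecan control 100 mg/kg ip weekly ×3.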

HCT-116 [25] = test: Antitumor activity against human HCT116 cells xenografted in athymic nude rat assessed as tumor growth inhibition at 20 mg/kg, iv administered every other day from day 10 post tumor-injection for 3 weeks relative to vehicle treated control; assay type: functional; details: read-out: TGI; summary of the method: as §3
HCT-116 [26] = test: Antitumor activity against human HCT116 cells xenografted in athymic nude rat assessed as tumor stasis at 10 to 20 mg/kg, iv administered every other day from day 10 post tumor-injection for 3 weeks measured upto 40 days; assay type: functional, organism-based
Summary of the method: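 HCT-116 flank xenografts in nude rats, groups of 10 at mean 301-306 mm³; iv tail-vein dosing in TPPW at 10 mL/kg on days 1,3,5,8,10,12,15,17,19; tumors followed after dosing stopped, study ending day 42 or day 60.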

Rattus norvegicus [27] = test: Toxicity in athymic nude rat bearing human HCT116 cells assessed body weight loss at 40 mg/kg, iv administered every other day from day 10 post tumor-injection for 3 weeks; assay type: organism-based, HCT-116; parameters: dose 40 mg/kg, route intravenous; details: in vivo, 504 h; summary of the method: as §3
Rattus norvegicus [28] = test: Toxicity in athymic nude rat bearing human HCT116 cells assessed body weight loss up to 20 mg/kg, iv administered every other day from day 10 post tumor-injection for 3 weeks; assay type: organism-based, HCT-116; parameters: dose 20 mg/kg, route intravenous; details: in vivo, 504 h; summary of the method: as §3
HCT-116 [29] = test: Antitumor activity against human HCT116 cells xenografted in athymic nude rat assessed as tumor growth inhibition at 5 mg/kg, iv administered QD for 4 days per week followed by 3 days off per week for 3 weeks; assay type: functional, organism-based; parameters: dose 5 mg/kg; summary of the method: as §3
HCT-116 [30] = test: Antitumor activity against human HCT116 cells xenografted in athymic nude rat assessed as tumor growth inhibition at 10 mg/kg, iv administered QD for 4 days per week followed by 3 days off per week for 3 weeks; assay type: functional, organism-based; parameters: dose 10 mg/kg; summary of the method: as §3
Rattus norvegicus [31] = test: Toxicity in athymic nude rat bearing human HCT116 cells assessed as adverse effects at 5 to 10 mg/kg, iv administered QD for 4 days per week followed by 3 days off per week for 3 weeks; assay type: organism-based, HCT-116; parameters: dose 5-10 mg/kg, route intravenous; details: in vivo; summary of the method: as §3
Aurora kinase C = target: T3, Aurora kinase C (Homo sapiens, UniProt Q9UQB9); test: Binding affinity to Aurora kinase C
T3 sequence (Q9UQB9 whole entry): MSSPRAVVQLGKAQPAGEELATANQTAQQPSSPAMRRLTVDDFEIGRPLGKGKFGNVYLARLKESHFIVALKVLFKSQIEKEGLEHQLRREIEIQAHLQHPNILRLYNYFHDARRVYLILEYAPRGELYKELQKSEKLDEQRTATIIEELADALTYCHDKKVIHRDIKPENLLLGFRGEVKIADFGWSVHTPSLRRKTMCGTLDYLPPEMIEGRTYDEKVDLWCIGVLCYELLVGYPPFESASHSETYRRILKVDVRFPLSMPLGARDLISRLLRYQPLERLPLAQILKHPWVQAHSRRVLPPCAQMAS

fraction unbound [1]: 0.01
Kd (Aurora kinase A [2]): 9.3 nM
Kd (Aurora kinase B [3]): 1.9 nM
IC50 (Aurora kinase B [4]): 3 nM
IC50 (HCT-116 [5]): 2.3 nM
IC50 (Aurora kinase A [6]): 2 nM
clearance [7]: 16.9 mL/min/kg
clearance [8]: 27.9 mL/min/kg
clearance [9]: 20.7 mL/min/kg
clearance [10]: 14.7 mL/min/kg
Vd [11]: 3.49 L/kg
Vd [12]: 1 L/kg
Vd [13]: 1.1 L/kg
Vd [14]: 0.84 L/kg
AUC(0-inf) [15]: 1.8 µM·h
AUC(0-inf) [16]: 3.2 µM·h
AUC(0-inf) [17]: 14.6 µM·h
AUC(0-inf) [18]: 62.5 µM·h
half-life [19]: 9.4 h
half-life [20]: 1.5 h
half-life [21]: 3.8 h
half-life [22]: 3.4 h
inhibition (Aurora kinase B [23]): Dose-dependent effect
Kd (Aurora kinase C): < 10 nM
SMILES: Cc1cc(Nc2nc(Sc3ccc(NC(=O)CN4CC[C@@H](C(=O)NC5CCCC5)C4)cc3)nn3cccc23)n[nH]1
inhibition in vivo at 10 mg/kg (HCT-116 [24]): 77%
inhibition in vivo at 20 mg/kg (HCT-116 [25]): 82%
Activity (HCT-116 [26]): Active
Activity (Rattus norvegicus [27]): > 10%
Activity (Rattus norvegicus [28]): Non-toxic
TGI (HCT-116 [29]): Active
TGI (HCT-116 [30]): Active
Activity (Rattus norvegicus [31]): Non-toxic
